SENP6 block: SENP6 protease inhibition | actives 1.8% (n = 330,000) | AID 2599 | Recombinant SENP6 catalytic domain, aminoluciferin luminescence | Q9GZR1 | inhibition, % at 10 µM;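 active = inhibition above about 50% at the single tested dose, limit read from the data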;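 also: plate controls were DMSO wells with enzyme for no effect and DMSO wells lacking enzyme for full effect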
SENP1 inh: SENP1 (human) catalytic domain inhibition | inhibition, % at 10 µM | Q9P0U3 | recombinant SENP1 catalytic domain, CyPet-SUMO1-YPet FRET cleavage | actives 0.21% (n = 360,000) | AID 624204;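 active = inhibition at least 30% at 10 µM, raw YFP signal under a set limit, fluorescence ratio 0.5 to 1.5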;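 also: 0% = enzyme with DMSO and 100% = no enzyme wells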
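Assay system – human recombinant His6-tagged SENP1 catalytic domain enzyme · Input – SENP1 enzyme, 20 pM final · Buffer or medium – Tris pH 8 buffer plus EDTA, NaCl, BME, BSA, NP40, catalase · Schedule – 50 min reaction at room temperature · Technique – FRET read of cyan and yellow fluorescence · Control set – no-enzyme wells low, DMSO-plus-enzyme wells high control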
SENP7 block: blocks the human protease SENP7; Q9BQF6; recombinant SENP7, Z-RLRGG-aminoluciferin luminescence, 40 min; inhibition, % at 5 µM; actives 1.5% (n = 330,000);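 active = inhibition above about 50% at the single test dose, limit read from the data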;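 also: plate controls were DMSO with enzyme for no effect and no enzyme buffer wells for full effect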
Target sequence (Q9BQF6 706-1050 limits assumed): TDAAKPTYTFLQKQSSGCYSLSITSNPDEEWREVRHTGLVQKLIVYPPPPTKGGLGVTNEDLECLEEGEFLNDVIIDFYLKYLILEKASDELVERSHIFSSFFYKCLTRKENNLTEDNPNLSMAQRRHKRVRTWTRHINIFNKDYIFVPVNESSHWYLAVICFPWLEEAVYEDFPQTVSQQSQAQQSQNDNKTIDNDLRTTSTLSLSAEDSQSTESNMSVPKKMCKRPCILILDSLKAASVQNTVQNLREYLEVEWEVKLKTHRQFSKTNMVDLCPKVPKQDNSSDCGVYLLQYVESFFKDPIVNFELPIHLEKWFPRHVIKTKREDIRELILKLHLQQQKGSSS
SENP8 block-1: blocks the human protease SENP8; inhibition, % at 10 µM; purified SENP8, Z-RLRGG-aminoluciferin cleavage, luminescence; actives 1.2% (n = 330,000); Q96LD8; in the data active = inhibition above about 50%
SENP8 block-2: blocks human SENP8 cleavage of Nedd8 substrate; inhibition, % at 20 µM; actives 0.64% (n = 360,000); Q96LD8; recombinant SENP8, Nedd8 substrate fluorescence; in the data active = inhibition mostly above about 40%, no sharp cut-off; inactive = mostly below about 27%
SENP8 confirm: human SENP8 inhibition, confirmed; shares compounds with SENP7 block; AID 488912; inhibition, % at 12.5 µM; Recombinant SENP8, Z-RLRGG-aminoluciferin luminescence, 60 min; actives 40% (n = 6,200);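 active = mean inhibition across replicates above about 50%, limit read from the data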
SENP6 conf: confirmation of human SENP6 protease inhibitors. inhibition, % at 12.5 µM. AID 488915. shares compounds with SENP7 block. recombinant SENP6, Z-RLRGG-aminoluciferin luminescence. actives 58% (n = 6,200)
SENP7 conf: confirmation of human SENP7 protease inhibitors. inhibition, % at 12.5 µM. actives 69% (n = 6,200). recombinant SENP7, Z-RLRGG-aminoluciferin luminescence, 40 min. shares compounds with SENP7 block
Casp3 SENP sel: inhibits human caspase-3 in SENP selectivity test | shares compounds with SENP7 block | purified caspase-3, Z-DEVD-aminoluciferin luminescence, 60 min | inhibition, % at 12.5 µM | actives 60% (n = 6,200) | AID 488918;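 active = mean inhibition above about 50%, limit read from the data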;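 also: plate controls were enzyme with DMSO for no effect and wells without caspase-3 for full effect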
Target sequence (P42574 28-227 limits assumed): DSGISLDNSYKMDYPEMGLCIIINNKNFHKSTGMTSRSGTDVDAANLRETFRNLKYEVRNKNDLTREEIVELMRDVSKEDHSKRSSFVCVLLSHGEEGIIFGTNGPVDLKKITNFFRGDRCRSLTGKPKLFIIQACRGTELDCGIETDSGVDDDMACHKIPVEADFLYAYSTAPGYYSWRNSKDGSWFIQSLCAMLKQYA
SENP luc ctr: interferes with luciferase luminescence in SENP counter-screen | Pre-incubated SENP8/Z-RLRGG-aminoluciferin, luciferase luminescence interference | shares compounds with SENP7 block | actives 39% (n = 6,200) | inhibition, % at 12.5 µM;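 active = mean inhibition above about 50% when retested at one dose, limit read from the data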;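 also: plate controls were DMSO wells with completed reaction for no effect and substrate without enzyme for full effect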
Active calls of the source: *. A selection: hits, their analogues and other compounds. The true share with any hit is near 2.5%.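 The calls were made as follows, unless noted: active = mean inhibition above about 50% in the one-dose retest (limit read from the data); inactive = the rest.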

For Cn1c(=O)c(-[n+]2ccccc2)c([O-])c2ccccc21 the results were SENP6 block -10, SENP1 inh 2, SENP7 block 4, SENP8 block-1 -5 and SENP8 block-2 -68.
For COc1ccccc1C(=O)Nc1nnc(SCC(=O)NCc2ccco2)s1 the results were SENP6 block 19, SENP1 inh 2, SENP7 block 28, SENP8 block-1 15 and SENP8 block-2 -85.
For Cc1c(/C=C/C(=O)c2ccccc2O)cnn1C the results were SENP6 block 63*, SENP1 inh 2, SENP7 block 67*, SENP8 block-1 35, SENP8 block-2 19, SENP8 confirm 16, SENP6 conf 55*, SENP7 conf 81*, Casp3 SENP sel 49 and SENP luc ctr 13.
Screening O=C(CSc1ccc(-c2ccc(F)cc2)nn1)N1CCCCC1 returned SENP6 block 68*, SENP1 inh 2, SENP7 block 63*, SENP8 block-1 29, SENP8 block-2 13, SENP8 confirm 38, SENP6 conf 38, SENP7 conf 78*, Casp3 SENP sel 80* and SENP luc ctr 58*.
For Cc1ccc(C(=O)CCC(=O)OCC(=O)NNC(=O)c2ccccc2Cl)cc1 the results were SENP6 block -3, SENP1 inh 1, SENP7 block -3, SENP8 block-1 -6 and SENP8 block-2 6.
For COc1ccc(-c2nc(-c3ccccn3)ncc2S(C)(=O)=O)cc1 the results were SENP6 block -11, SENP1 inh 1, SENP7 block 0, SENP8 block-1 -8 and SENP8 block-2 12.
For CCC(C)NC(=O)CSc1nnc(-c2cc(OC)c(OC)c(OC)c2)c(-c2cc(OC)c(OC)c(OC)c2)n1 (centres undefined) the results were SENP6 block -21, SENP1 inh 3, SENP7 block 7, SENP8 block-1 0 and SENP8 block-2 0.
Screening Cc1ccccc1NC(=O)c1c(C)cc(=O)oc1C returned SENP6 block -28, SENP1 inh 2, SENP7 block -4, SENP8 block-1 -2 and SENP8 block-2 13.
For Cc1cccc(NC(=O)c2ccc(C)c(S(=O)(=O)N3CCCCC3)c2)n1 the results were SENP6 block -16, SENP1 inh 0, SENP7 block -9, SENP8 block-1 -14 and SENP8 block-2 11.
For Cc1ccc(NC(=O)Nc2cccc([N+](=O)[O-])c2)cc1F the results were SENP6 block -12, SENP1 inh 1, SENP7 block -4, SENP8 block-1 -15 and SENP8 block-2 4.
For Cc1ccc2nc(-c3ccc(NC(=O)CSCC(=O)O)cc3)sc2c1 the results were SENP6 block 82*, SENP1 inh -5, SENP7 block 32, SENP8 block-1 65*, SENP8 block-2 -413, SENP8 confirm -6, SENP6 conf 66*, SENP7 conf 88*, Casp3 SENP sel 55* and SENP luc ctr 68*.
`COc1cc(N)c(Cl)cc1C(=O)OCC(=O)NCC1CCCCC1` gave SENP6 block -13, SENP1 inh 1, SENP7 block 1, SENP8 block-1 0 and SENP8 block-2 5.
For CCOC(=O)c1sc2nc3c(cc2c1N)COC(C(C)C)C3 (centres undefined) the results were SENP6 block 20, SENP1 inh -95, SENP7 block 51*, SENP8 block-1 -3, SENP8 block-2 -262, SENP8 confirm 12, SENP6 conf 8, SENP7 conf 6, Casp3 SENP sel 18 and SENP luc ctr 3.
For Clc1ccc(C2=Nc3cc(Cl)ccc3OC2)cc1 the results were SENP6 block 81*, SENP1 inh 2, SENP7 block 81*, SENP8 block-1 76*, SENP8 block-2 11, SENP8 confirm 15, SENP6 conf 12, SENP7 conf 20, Casp3 SENP sel 41 and SENP luc ctr -6.
Screening CCOc1cc(N2CCOCC2)c(OCC)cc1NC(=O)C(NC(=O)c1c(F)cccc1F)C(C)C (centres undefined) returned SENP1 inh 1 and SENP8 block-2 6.
COc1ccc(/C=C2\SC(=S)N(CCCC(=O)N3CCOCC3)C2=O)cc1 was read as SENP6 block 82*, SENP1 inh -22, SENP7 block 72*, SENP8 block-1 69*, SENP8 block-2 16, SENP8 confirm 83*, SENP6 conf 76*, SENP7 conf 91*, Casp3 SENP sel 63* and SENP luc ctr 60*.
`N#Cc1ccc(C(=O)Nc2ccc3ccccc3c2)cc1` gave SENP6 block 29, SENP1 inh -2, SENP7 block 72*, SENP8 block-1 22, SENP8 block-2 -8, SENP8 confirm 32, SENP6 conf 37, SENP7 conf 81*, Casp3 SENP sel 59* and SENP luc ctr 5.
COc1cccc(NC(=O)c2ccccc2)c1 was read as SENP6 block 47, SENP1 inh 2, SENP7 block 51*, SENP8 block-1 36, SENP8 block-2 13, SENP8 confirm 48, SENP6 conf 44, SENP7 conf 77*, Casp3 SENP sel 73* and SENP luc ctr 51*.
Cc1ccc2oc(-c3cccc(NC(=S)NC(=O)/C=C/c4ccco4)c3)nc2c1 was read as SENP6 block 57*, SENP1 inh 2, SENP7 block 18, SENP8 block-1 56*, SENP8 block-2 -17, SENP8 confirm -24, SENP6 conf -8, SENP7 conf 4, Casp3 SENP sel 16 and SENP luc ctr 11.
`O=C(CSc1ccccn1)c1ccc(F)cc1` gave SENP6 block 23, SENP1 inh 4, SENP7 block 4, SENP8 block-1 6 and SENP8 block-2 1.
CCN(CC)CCNc1ncnc2c1[nH]c1ccc(OC)cc12 was read as SENP6 block -16, SENP7 block 5 and SENP8 block-1 4.
`CN(C)S(=O)(=O)c1ccc(SCC(=O)N2CC(=O)Nc3ccccc32)nc1` gave SENP6 block 17, SENP1 inh -22, SENP7 block 9, SENP8 block-1 3 and SENP8 block-2 -12.

Assay outcomes (PubChem BioAssay)
